In ChEMBL document CHEMBL5724801, “EUbOPEN Chemogenomics Library - Multiplex” (2024):
Several values for one entry are separate records, joined by “and”; a condition that tells them apart may be missing. Identical values can stand only once.

Tested on: HEK-293T
Test: Multiplex assay against HEK293T
Format: toxicity, cell-based
Conditions: human
In short: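 Cells were classed with CellPathfinder machine-learning gating, first as Hoechst high-intensity objects or normal cells, then (normal cells) as healthy, pyknosed or fragmented nuclei, and finally (pyknosed cells) as mitotic or apoptotic. Staining of live cells at seeding used Hoechst33342, BioTracker Green Microtubule Cytoskeleton Dye, MitoTracker Red and Annexin V Alexa Fluor 680, with imaging on a CQ1 microscope at 37°C and 5% CO2 after compound addition. Tubulin, mitochondrial-mass and membrane-permeability phenotypes are per cents of healthy-nucleus cells.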

[1] = 12 h, 1 µM, compound concentration 1 uM
[2] = 12 h, 10 µM, compound concentration 10 uM
[3] = 24 h, 1 µM, compound concentration 1 uM
[4] = 24 h, 10 µM, compound concentration 10 uM
[5] = 48 h, 1 µM, compound concentration 1 uM
[6] = 48 h, 10 µM, compound concentration 10 uM

## O=C1c2c(Br)c(Br)c(Br)c(Br)c2C(=O)N1c1ncc[nH]1
[1]
  Population Apoptotic (%): 13.1% and 15.91%
  Population Fragmented Nuclei (%): 2.88% and 4.84%
  Population Healthy Nuclei (%): 55.33% and 24.19%
  Population Hoechst High Intensity Objects (%): 0%
  Population Membrane Permeable-Phenotype (%): 0.52% and 0%
  Population Mitochondria Different-Phenotype (%): 30.21% and 20%
  Population Mitotic Cells (%): 86.9% and 84.09%
  Population Normal (%): 100%
  Population Pyknosed Nuclei (%): 41.79% and 70.97%
  Total Cell Count: 347 and 124
[2]
  Population Apoptotic (%): 11.88% and 18.7%
  Population Fragmented Nuclei (%): 3.09% and 4.38%
  Population Hoechst High Intensity Objects (%): 0.28% and 0%
  Population Membrane Permeable-Phenotype (%): 0.82% and 0%
  Population Mitochondria Different-Phenotype (%): 30.74% and 20%
  Population Mitotic Cells (%): 88.12% and 81.3%
  Population Normal (%): 99.72% and 100%
  Population Pyknosed Nuclei (%): 28.37% and 76.88%
  Total Cell Count: 357 and 160
[3]
  Population Apoptotic (%): 7.29% and 20.59%
  Population Fragmented Nuclei (%): 2.82% and 1.69%
  Population Healthy Nuclei (%): 81.23% and 40.68%
  Population Hoechst High Intensity Objects (%): 0%
  Population Membrane Permeable-Phenotype (%): 0.41% and 0%
  Population Mitochondria Different-Phenotype (%): 13.29% and 6.25%
  Population Mitotic Cells (%): 92.71% and 79.41%
  Population Normal (%): 100%
  Population Tubulin-Different-Phenotype (%): 8.59% and 6.25%
[4]
  Population Apoptotic (%): 15.38% and 16.98%
  Population Fragmented Nuclei (%): 2.6% and 2.87%
  Population Healthy Nuclei (%): 81.63% and 36.21%
  Population Hoechst High Intensity Objects (%): 0%
  Population Membrane Permeable-Phenotype (%): 0.42% and 0%
  Population Mitochondria Different-Phenotype (%): 15.71% and 7.94%
  Population Mitotic Cells (%): 84.62% and 83.02%
  Population Normal (%): 100%
  Population Tubulin-Different-Phenotype (%): 7.64% and 3.17%
[5]
  Population Apoptotic (%): 5.76% and 12.5%
  Population Fragmented Nuclei (%): 3.26% and 4.05%
  Population Healthy Nuclei (%): 88.03% and 68.21%
  Population Hoechst High Intensity Objects (%): 0% and 2.26%
  Population Membrane Permeable-Phenotype (%): 3.85% and 1.69%
  Population Mitochondria Different-Phenotype (%): 10.61% and 18.64%
  Population Mitotic Cells (%): 94.24% and 87.5%
  Population Normal (%): 100% and 97.74%
[6]
  Population Apoptotic (%): 13.95% and 14.89%
  Population Fragmented Nuclei (%): 5.46% and 4.92%
  Population Healthy Nuclei (%): 88.11% and 79.67%
  Population Hoechst High Intensity Objects (%): 0% and 0.97%
  Population Membrane Permeable-Phenotype (%): 6.62% and 4.53%
  Population Mitochondria Different-Phenotype (%): 10.78% and 11.11%
  Population Mitotic Cells (%): 86.05% and 85.11%
  Population Normal (%): 100% and 99.03%
  Population Pyknosed Nuclei (%): 6.43% and 15.41%

## CCCOc1ccc2[nH]cc(C3=CCNCC3)c2n1.Cl
[1]
  Population Apoptotic (%): 32% and 44%
  Population Fragmented Nuclei (%): 5% and 6%
  Population Healthy Nuclei (%): 81% and 82%
  Population Hoechst High Intensity Objects (%): 5% and 4%
  Population Membrane Permeable-Phenotype (%): 0%
  Population Mitochondria Different-Phenotype (%): 41% and 52%
  Population Mitotic Cells (%): 68% and 55%
  Population Normal (%): 94% and 95%
  Population Pyknosed Nuclei (%): 12% and 10%
  Population Tubulin-Different-Phenotype (%): 39% and 21%
  Total Cell Count: 416 and 344
[2]
  Population Apoptotic (%): 43% and 55%
  Population Fragmented Nuclei (%): 5% and 6%
  Population Healthy Nuclei (%): 78% and 82%
  Population Hoechst High Intensity Objects (%): 10% and 4%
  Population Membrane Permeable-Phenotype (%): 0%
  Population Mitochondria Different-Phenotype (%): 58% and 76%
  Population Mitotic Cells (%): 56% and 44%
  Population Normal (%): 89% and 95%
  Population Pyknosed Nuclei (%): 15% and 11%
  Population Tubulin-Different-Phenotype (%): 41%
  Total Cell Count: 446 and 387
[3]
  Population Apoptotic (%): 28% and 35%
  Population Fragmented Nuclei (%): 10% and 9%
  Population Healthy Nuclei (%): 76% and 80%
  Population Hoechst High Intensity Objects (%): 3% and 2%
  Population Membrane Permeable-Phenotype (%): 0% and 1%
  Population Mitochondria Different-Phenotype (%): 26% and 29%
  Population Mitotic Cells (%): 71% and 64%
  Population Normal (%): 96% and 97%
  Population Pyknosed Nuclei (%): 12% and 9%
  Population Tubulin-Different-Phenotype (%): 24% and 14%
  Total Cell Count: 558 and 425
[4]
  Population Apoptotic (%): 39% and 51%
  Population Fragmented Nuclei (%): 12% and 6%
  Population Healthy Nuclei (%): 74% and 81%
  Population Hoechst High Intensity Objects (%): 7% and 3%
  Population Membrane Permeable-Phenotype (%): 0%
  Population Mitochondria Different-Phenotype (%): 50% and 63%
  Population Mitotic Cells (%): 60% and 48%
  Population Normal (%): 92% and 96%
  Population Pyknosed Nuclei (%): 12% and 11%
  Population Tubulin-Different-Phenotype (%): 38% and 34%
  Total Cell Count: 583 and 502
[5]
  Population Apoptotic (%): 17% and 38%
  Population Fragmented Nuclei (%): 13% and 9%
  Population Healthy Nuclei (%): 79% and 82%
  Population Hoechst High Intensity Objects (%): 2% and 1%
  Population Membrane Permeable-Phenotype (%): 0% and 1%
  Population Mitochondria Different-Phenotype (%): 15% and 20%
  Population Mitotic Cells (%): 82% and 61%
  Population Normal (%): 97% and 98%
  Population Pyknosed Nuclei (%): 6% and 7%
  Population Tubulin-Different-Phenotype (%): 12% and 9%
  Total Cell Count: 872 and 657
[6]
  Population Apoptotic (%): 35% and 26%
  Population Fragmented Nuclei (%): 14% and 13%
  Population Healthy Nuclei (%): 76% and 80%
  Population Hoechst High Intensity Objects (%): 6% and 5%
  Population Membrane Permeable-Phenotype (%): 0%
  Population Mitochondria Different-Phenotype (%): 41% and 37%
  Population Mitotic Cells (%): 64% and 73%
  Population Normal (%): 93% and 94%
  Population Pyknosed Nuclei (%): 8% and 6%
  Population Tubulin-Different-Phenotype (%): 23% and 20%
  Total Cell Count: 776 and 733
